Measurements as given in ChEMBL document CHEMBL3286180, “Efficacious inhaled PDE4 inhibitors with low emetic potential and long duration of action for the treatment of COPD” (J Med Chem, 2014).
Values after ≈ are worked out from the molar mass of the structure shown. Active and inactive are the calls of the source. No cut-off for these calls is given here.

Tests used:
PBMC = test: Antiinflammatory activity in human PBMC assessed as inhibition of LPS-induced TNFalpha production after 20 hrs by fluorescence linked immunosorbant assay; assay type: functional, cell-based
Rattus norvegicus [1] = test: (§1) Half life in rat at 1 mg/kg, iv; assay type: ADME, organism-based; parameters: dose 1 mg/kg, route intravenous; conditions: in vivo
Method in brief: (§2)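 Rat pharmacokinetics were run at 1 mg/kg, given iv or by intratracheal instillation, with 2−3 animals per study.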

Rattus norvegicus [2] = test: Antiinflammatory activity in Sprague-Dawley rat assessed as inhibition of LPS-induced bronchoalveolar lavage neutrophils at 0.03 mg/ml, inhalation administered as nebulized suspension; assay type: functional, organism-based
Method in brief: (§3)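 Rats were given the compound as an aqueous nebulized aerosol by nose-only inhalation 30 min before LPS challenge. Dose is expressed as mg/mL nebulizer concentration. Lung neutrophilia was the readout, and terminal lung concentration (nM) was measured. Groups held 8−10 animals per treatment.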

Rattus norvegicus [3] = test: (§4) Volume of distribution at steady state in rat at 1 mg/kg, iv; assay type: ADME, organism-based; parameters: dose 1 mg/kg, route intravenous; conditions: in vivo
[4] = Half life in rat at 1 mg/kg, it; assay type: ADME, organism-based; parameters: dose 1 mg/kg, route endotracheal; conditions: in vivo, inhaled or intranasal; method in brief: as §2
Rattus norvegicus [5] = test: Antiinflammatory activity in Sprague-Dawley rat assessed as inhibition of LPS-induced bronchoalveolar lavage neutrophils at 0.01 to 0.1 mg/ml, inhalation administered as nebulized suspension; assay type: functional, organism-based; method in brief: as §3
Blood [6] = test: Antiinflammatory activity in human whole blood assessed as inhibition of LPS-induced TNFalpha production after 20 hrs by ELISA; assay type: functional, tissue-based
[7] = Aqueous solubility of the compound at pH 7.4; assay type: physicochemical; conditions: aqueous medium
Rattus norvegicus [8] = test: Antiinflammatory activity in Sprague-Dawley rat assessed as inhibition of LPS-induced bronchoalveolar lavage neutrophils measured as LPS duration at 0.03 to 3 mg/ml, inhalation administered as nebulized suspension; assay type: functional, organism-based
Method in brief: (§5)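 Duration protocol: rats received a nose-only inhalation of nebulized aqueous compound solution 12 h before LPS challenge. Dose is expressed as mg/mL nebulizer concentration. Readout was LPS-induced pulmonary neutrophilia, with terminal lung concentration (nM) measured. Groups held 8−10 animals per treatment.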

[9] = target: T1, 3',5'-cyclic-AMP phosphodiesterase 4B (Homo sapiens, UniProt Q07343); test: Inhibition of human recombinant PDE4B using [3H]cAMP by packard topcount scintillation counting analysis
Rattus norvegicus [10] = test: Antiinflammatory activity in Sprague-Dawley rat assessed as inhibition of LPS-induced bronchoalveolar lavage neutrophils up to 350 nM, inhalation administered as nebulized […] treated 12 hr before LPS challenge; assay type: functional, organism-based; method in brief: as §5
[11] = Fraction unbound in human plasma; assay type: ADME, cell-free
Blood [12] = test: tissue or blood; conditions: Rattus norvegicus, 20 h, read-out: pIC50 (converted)
[13] = Intrinsic clearance in human liver microsomes; assay type: ADME; conditions: read-out: CLH
Rattus norvegicus [14] = test: Antiinflammatory activity in Sprague-Dawley rat assessed as inhibition of LPS-induced bronchoalveolar lavage neutrophils measured as terminal lung concentration at 0.1 mg/ml, inhalation administered as nebulized suspension; assay type: functional; method in brief: as §3
Rattus norvegicus [15] = test: Antiinflammatory activity in nasally dosed Sprague-Dawley rat assessed as inhibition of LPS-induced bronchoalveolar lavage neutrophils measured as lung concentration administered as […]; assay type: functional
Method in brief: (§6)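 ED80 was derived from the nose-only nebulized-solution dose response in rats dosed 30 min before LPS challenge, with neutrophilia as the readout. ED80 is given as nebulizer concentration, as the matching terminal total lung concentration, and as lung deposited dose estimated from measured filter sample and terminal lung levels.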

[16] = Intrinsic clearance in rat hepatocytes measured per 10^6 cells; assay type: ADME, cell-based, Hepatocyte; conditions: read-out: CLH
[17] = as §1; assay type: ADME, organism-based; parameters: dose 1 mg/kg, route intravenous; conditions: in vivo; method in brief: as §2
Rattus norvegicus [18] = test: Apparent volume of distribution in rat at 1 mg/kg, iv; assay type: ADME, organism-based; parameters: dose 1 mg/kg, route intravenous; conditions: in vivo; method in brief: as §2
Rattus norvegicus [19] = test: Antiinflammatory activity in Sprague-Dawley rat assessed as inhibition of LPS-induced bronchoalveolar lavage neutrophils measured as terminal lung concentration at 0.03 mg/ml, inhalation administered as nebulized suspension; assay type: functional; method in brief: as §3
[20] = as §4; assay type: ADME, organism-based; parameters: dose 1 mg/kg, route intravenous; conditions: in vivo, read-out: Vdss
Rattus norvegicus [21] = test: Antiinflammatory activity in Sprague-Dawley rat assessed as inhibition of LPS-induced bronchoalveolar lavage neutrophils measured as terminal lung concentration at 0.1 mg/ml, inhalation administered as […] treated 12 hrs before LPS; assay type: functional; method in brief: as §5
[22] = target: T1, 3',5'-cyclic-AMP phosphodiesterase 4B; test: Inhibition of human recombinant PDE4B at high-affinity rolipram binding site
Rattus norvegicus [23] = test: Antiinflammatory activity in Sprague-Dawley rat assessed as inhibition of LPS-induced bronchoalveolar lavage neutrophils measured as terminal lung concentration at 0.01 mg/ml, inhalation administered as nebulized suspension; assay type: functional; method in brief: as §3
[24] = Clearance in rat at 1 mg/kg, iv; assay type: ADME, organism-based; parameters: dose 1 mg/kg, route intravenous; conditions: in vivo; method in brief: as §2
[25] = Half life in dog; assay type: ADME, organism-based, Canis lupus familiaris; conditions: in vivo
[26] = Clearance in dog; assay type: ADME, organism-based, Canis lupus familiaris; conditions: in vivo
[27] = Lipophilicity, log K of the compound; assay type: physicochemical; conditions: octanol/water
[28] = Apparent volume of distribution in dog; assay type: ADME, organism-based, Canis lupus familiaris; conditions: in vivo, read-out: Vz/F
Rattus norvegicus [29] = test: Antiinflammatory activity in nasally dosed Sprague-Dawley rat assessed as inhibition of LPS-induced bronchoalveolar lavage neutrophils measured as lung deposited dose administered as […]; assay type: functional; method in brief: as §6
[30] = target: 3',5'-cyclic-AMP phosphodiesterase 4A (Homo sapiens, UniProt P27815); test: Inhibition of human PDE4A1A using [3H]cAMP by packard topcount scintillation counting analysis
[31] = target: Voltage-gated inwardly rectifying potassium channel KCNH2 (Homo sapiens, UniProt Q12809); test: Inhibition of human ERG
[32] = Volume of distribution at steady state in dog; assay type: ADME, organism-based, Canis lupus familiaris; conditions: in vivo, read-out: Vdss
Rattus norvegicus [33] = test: Antiinflammatory activity in Sprague-Dawley rat assessed as inhibition of LPS-induced bronchoalveolar lavage neutrophils measured as terminal lung concentration at 0.3 mg/ml, inhalation administered as nebulized suspension treated 12 hrs before LPS; assay type: functional; conditions: in the assay text read “nebulized solution” for “nebulized suspension”; method in brief: as §5
[34] = Lipophilicity, log D of the compound; assay type: physicochemical; conditions: octanol/water
Rattus norvegicus [35] = test: Antiinflammatory activity in Sprague-Dawley rat assessed as inhibition of LPS-induced bronchoalveolar lavage neutrophils measured as terminal lung concentration at 0.03 mg/ml, inhalation administered as […] treated 12 hrs before LPS; assay type: functional; method in brief: as §5
[36] = target: 3',5'-cyclic-AMP phosphodiesterase 4D (Homo sapiens, UniProt Q08499); test: Inhibition of human PDE4D using [3H]cAMP by packard topcount scintillation counting analysis
[37] = Oral bioavailability in dog; assay type: ADME, organism-based, Canis lupus familiaris; conditions: in vivo
Rattus norvegicus [38] = test: Antiinflammatory activity in nasally dosed Sprague-Dawley rat assessed as inhibition of LPS-induced bronchoalveolar lavage neutrophils measured as nebulizer concentration administered as […]; assay type: functional; method in brief: as §6
[39] = target: T2, 3',5'-cyclic-AMP phosphodiesterase 4B (Rattus norvegicus, UniProt P14646)
T2 sequence (P14646 whole entry): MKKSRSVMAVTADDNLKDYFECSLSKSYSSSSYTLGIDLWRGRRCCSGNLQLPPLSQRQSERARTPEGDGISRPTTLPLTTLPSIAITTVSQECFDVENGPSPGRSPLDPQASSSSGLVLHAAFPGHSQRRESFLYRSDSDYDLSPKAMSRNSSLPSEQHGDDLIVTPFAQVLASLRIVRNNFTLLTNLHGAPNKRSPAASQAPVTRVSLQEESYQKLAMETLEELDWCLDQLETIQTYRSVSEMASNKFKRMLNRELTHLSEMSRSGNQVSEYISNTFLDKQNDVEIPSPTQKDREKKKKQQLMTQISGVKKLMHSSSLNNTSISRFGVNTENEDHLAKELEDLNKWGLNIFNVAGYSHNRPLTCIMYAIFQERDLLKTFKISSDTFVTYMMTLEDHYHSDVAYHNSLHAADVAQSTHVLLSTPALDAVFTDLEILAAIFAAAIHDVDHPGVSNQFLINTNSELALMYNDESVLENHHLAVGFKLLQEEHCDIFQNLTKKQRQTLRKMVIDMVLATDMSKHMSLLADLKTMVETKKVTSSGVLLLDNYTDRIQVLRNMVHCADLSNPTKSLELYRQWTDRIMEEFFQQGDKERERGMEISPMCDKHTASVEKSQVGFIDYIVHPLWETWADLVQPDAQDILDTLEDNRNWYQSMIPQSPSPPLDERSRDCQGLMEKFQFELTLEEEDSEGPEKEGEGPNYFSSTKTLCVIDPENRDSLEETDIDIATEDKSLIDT

[40] = Fraction unbound in rat plasma; assay type: ADME, cell-free
Rattus norvegicus [41] = test: Antiinflammatory activity in Sprague-Dawley rat assessed as inhibition of LPS-induced bronchoalveolar lavage neutrophils measured as terminal lung concentration at 0.003 mg/ml, inhalation administered as nebulized suspension; assay type: functional; method in brief: as §3

T1 sequence (Q07343 whole entry): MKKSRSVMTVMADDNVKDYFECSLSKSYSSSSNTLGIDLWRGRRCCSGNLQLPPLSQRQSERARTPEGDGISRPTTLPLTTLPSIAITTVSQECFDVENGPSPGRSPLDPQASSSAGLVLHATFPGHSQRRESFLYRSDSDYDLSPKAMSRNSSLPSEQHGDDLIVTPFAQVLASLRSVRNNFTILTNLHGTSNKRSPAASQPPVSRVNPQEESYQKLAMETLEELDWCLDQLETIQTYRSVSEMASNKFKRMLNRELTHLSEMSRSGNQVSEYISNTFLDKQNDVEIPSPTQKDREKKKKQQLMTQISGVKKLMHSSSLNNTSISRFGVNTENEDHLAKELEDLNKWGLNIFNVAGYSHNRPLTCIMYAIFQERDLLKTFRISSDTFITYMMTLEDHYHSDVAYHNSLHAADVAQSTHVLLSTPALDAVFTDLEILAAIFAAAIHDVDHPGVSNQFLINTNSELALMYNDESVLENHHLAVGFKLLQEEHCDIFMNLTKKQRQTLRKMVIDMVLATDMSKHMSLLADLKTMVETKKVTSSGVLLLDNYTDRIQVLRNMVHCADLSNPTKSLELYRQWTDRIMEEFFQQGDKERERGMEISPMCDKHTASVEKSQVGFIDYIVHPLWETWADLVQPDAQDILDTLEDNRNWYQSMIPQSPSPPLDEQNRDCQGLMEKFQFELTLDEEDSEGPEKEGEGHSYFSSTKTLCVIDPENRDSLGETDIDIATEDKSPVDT
Sequence of 3',5'-cyclic-AMP phosphodiesterase 4D (Q08499 whole entry): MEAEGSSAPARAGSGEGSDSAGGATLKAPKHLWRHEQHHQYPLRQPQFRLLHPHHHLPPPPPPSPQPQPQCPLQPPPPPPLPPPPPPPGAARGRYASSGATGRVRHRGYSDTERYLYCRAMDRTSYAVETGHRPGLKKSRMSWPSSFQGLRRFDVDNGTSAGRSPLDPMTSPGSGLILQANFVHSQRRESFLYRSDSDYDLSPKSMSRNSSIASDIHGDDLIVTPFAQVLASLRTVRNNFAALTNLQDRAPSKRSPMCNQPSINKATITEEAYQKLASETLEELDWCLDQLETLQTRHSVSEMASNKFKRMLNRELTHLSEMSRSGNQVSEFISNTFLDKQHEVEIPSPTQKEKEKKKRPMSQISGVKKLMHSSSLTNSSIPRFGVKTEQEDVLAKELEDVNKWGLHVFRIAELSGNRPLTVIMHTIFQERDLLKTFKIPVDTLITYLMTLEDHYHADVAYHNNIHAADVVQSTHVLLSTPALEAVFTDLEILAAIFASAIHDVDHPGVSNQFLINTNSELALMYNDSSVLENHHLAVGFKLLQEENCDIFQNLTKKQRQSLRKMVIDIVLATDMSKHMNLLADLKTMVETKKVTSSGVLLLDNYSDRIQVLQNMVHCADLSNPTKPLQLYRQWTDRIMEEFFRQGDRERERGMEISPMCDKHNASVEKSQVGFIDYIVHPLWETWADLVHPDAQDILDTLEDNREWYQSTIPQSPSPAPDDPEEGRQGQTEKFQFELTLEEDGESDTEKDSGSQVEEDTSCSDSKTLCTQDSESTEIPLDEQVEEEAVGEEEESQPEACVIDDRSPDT
Sequence of 3',5'-cyclic-AMP phosphodiesterase 4A (P27815 whole entry): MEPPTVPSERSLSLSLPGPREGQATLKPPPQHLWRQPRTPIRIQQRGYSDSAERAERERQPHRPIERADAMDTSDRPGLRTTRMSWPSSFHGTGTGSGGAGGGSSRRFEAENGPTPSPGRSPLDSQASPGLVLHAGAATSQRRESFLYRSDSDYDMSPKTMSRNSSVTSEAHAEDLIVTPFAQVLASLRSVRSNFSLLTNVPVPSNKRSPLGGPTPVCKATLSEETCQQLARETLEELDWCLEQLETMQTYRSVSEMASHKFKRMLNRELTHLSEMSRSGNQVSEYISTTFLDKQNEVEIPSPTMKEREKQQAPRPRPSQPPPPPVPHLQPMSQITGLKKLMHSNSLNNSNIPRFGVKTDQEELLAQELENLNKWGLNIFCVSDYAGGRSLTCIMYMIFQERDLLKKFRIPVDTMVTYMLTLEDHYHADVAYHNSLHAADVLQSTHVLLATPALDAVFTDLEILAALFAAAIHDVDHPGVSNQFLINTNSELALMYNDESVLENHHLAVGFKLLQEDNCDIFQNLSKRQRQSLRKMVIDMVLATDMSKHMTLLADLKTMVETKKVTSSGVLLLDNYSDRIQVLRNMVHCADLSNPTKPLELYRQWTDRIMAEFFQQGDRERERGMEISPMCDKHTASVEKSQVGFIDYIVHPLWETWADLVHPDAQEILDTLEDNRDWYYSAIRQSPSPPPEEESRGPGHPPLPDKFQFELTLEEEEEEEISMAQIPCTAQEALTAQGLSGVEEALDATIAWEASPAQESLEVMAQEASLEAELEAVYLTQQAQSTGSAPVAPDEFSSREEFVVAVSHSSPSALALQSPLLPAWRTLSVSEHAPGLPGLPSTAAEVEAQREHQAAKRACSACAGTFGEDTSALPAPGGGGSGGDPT
Sequence of Voltage-gated inwardly rectifying potassium channel KCNH2 (Q12809 whole entry): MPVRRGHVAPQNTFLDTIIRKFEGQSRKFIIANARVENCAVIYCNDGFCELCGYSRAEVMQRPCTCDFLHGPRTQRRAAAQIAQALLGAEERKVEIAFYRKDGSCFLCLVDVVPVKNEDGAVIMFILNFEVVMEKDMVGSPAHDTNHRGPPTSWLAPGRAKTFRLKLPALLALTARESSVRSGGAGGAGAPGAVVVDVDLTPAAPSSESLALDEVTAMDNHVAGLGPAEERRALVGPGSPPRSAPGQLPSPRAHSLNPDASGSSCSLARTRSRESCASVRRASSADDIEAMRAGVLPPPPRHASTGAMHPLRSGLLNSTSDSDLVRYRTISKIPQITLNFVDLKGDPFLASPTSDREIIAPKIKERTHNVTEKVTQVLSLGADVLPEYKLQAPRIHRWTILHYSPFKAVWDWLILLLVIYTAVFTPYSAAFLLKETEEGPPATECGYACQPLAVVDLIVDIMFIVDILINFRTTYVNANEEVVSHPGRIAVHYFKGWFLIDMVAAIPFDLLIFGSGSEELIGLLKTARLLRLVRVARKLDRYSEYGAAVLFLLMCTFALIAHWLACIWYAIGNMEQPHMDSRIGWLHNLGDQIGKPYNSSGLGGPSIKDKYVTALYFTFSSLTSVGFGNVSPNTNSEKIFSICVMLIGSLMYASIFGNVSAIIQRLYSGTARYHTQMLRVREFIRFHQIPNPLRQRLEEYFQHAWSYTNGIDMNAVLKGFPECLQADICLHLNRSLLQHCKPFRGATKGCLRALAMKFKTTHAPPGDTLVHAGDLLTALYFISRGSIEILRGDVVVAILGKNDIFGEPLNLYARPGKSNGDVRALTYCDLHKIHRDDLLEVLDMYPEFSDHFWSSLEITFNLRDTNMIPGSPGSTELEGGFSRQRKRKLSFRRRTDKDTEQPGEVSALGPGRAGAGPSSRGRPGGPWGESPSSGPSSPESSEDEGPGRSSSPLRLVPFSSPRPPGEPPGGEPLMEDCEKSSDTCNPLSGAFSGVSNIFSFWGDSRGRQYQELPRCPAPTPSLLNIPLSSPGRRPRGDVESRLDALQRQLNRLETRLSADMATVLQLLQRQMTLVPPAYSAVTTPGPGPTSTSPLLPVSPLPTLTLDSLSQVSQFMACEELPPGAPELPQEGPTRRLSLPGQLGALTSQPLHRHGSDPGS

**Q.** Which IC50 (PBMC) does the source give for COc1cccc(Nc2c(C(N)=O)cnc3c(C)cc(S(=O)(=O)c4cccc(C(=O)N(C)C)c4)cc23)c1 [GSK-256066] here?
**A.** 0.00316 nM

**Q.** And the t1/2 (Rattus norvegicus [1])?
**A.** 14.9 h

**Q.** And the inhibition (Rattus norvegicus [2])?
**A.** Active

**Q.** What about the Vdss (Rattus norvegicus [3]) of the same molecule?
**A.** 0.75 L/kg

**Q.** What about the half-life [4] of the same molecule?
**A.** 8.1 h

**Q.** And the inhibition (Rattus norvegicus [5])?
**A.** inactive

**Q.** And the IC50 (Blood [6])?
**A.** 0.316 nM

**Q.** What about the solubility [7] of the same molecule?
**A.** 1.2 µM (≈ 0.622 µg/mL)

**Q.** And the inhibition (Rattus norvegicus [8])?
**A.** Active

**Q.** What about the IC50 [9] of the same molecule?
**A.** < 0.01 nM

**Q.** And the inhibition (Rattus norvegicus [10])?
**A.** inactive

**Q.** What about the fraction unbound [11] of the same molecule?
**A.** 0.015

**Q.** What about the IC50 (Blood [12]) of the same molecule?
**A.** 0.251 nM

**Q.** And the microsomal CLint [13]?
**A.** > 150 µL/min/mg

**Q.** Which results are given for Cc1csc(C(=O)N[C@H]2CC[C@@H](NC(=O)c3cc(F)cnc3Oc3cccc(-c4ccc(CN5C[C@@H](C)N[C@@H](C)C5)cc4CN4CCOCC4)c3)CC2)n1?
**A.** Activity (Rattus norvegicus [14]): 90 nM; ED80 (Rattus norvegicus [15]): 23 nM; hepatocyte CLint [16]: 10 µL/min/1e6 cells; IC50 (PBMC): 0.02 nM; half-life [17]: 7 h; Vz/F (Rattus norvegicus [18]): 27 L/kg; Activity (Rattus norvegicus [19]): 30 nM; Vd [20]: 18 L/kg; Activity (Rattus norvegicus [21]): 22 nM; half-life [4]: 8 h; IC50 [22]: < 10 nM; Activity (Rattus norvegicus [23]): 12 nM; clearance [24]: 44 mL/min/kg; IC50 (Blood [6]): 0.316 nM; half-life [25]: 15 h; clearance [26]: 34 mL/min/kg; log K [27]: 1.32; Vd/F [28]: 44 L/kg; ED80 (Rattus norvegicus [29]): 0.2 µg/kg; IC50 [30]: < 10 nM; IC50 [31]: 20000 nM; Vd [32]: 26 L/kg; Activity (Rattus norvegicus [33]): 57 nM; logD [34]: 1.9; Activity (Rattus norvegicus [35]): 7 nM; IC50 [36]: 0.02 nM; IC50 [9]: 0.0251 nM; bioavailability [37]: 16%; fraction unbound [11]: 0.045; ED80 (Rattus norvegicus [38]): 20 µg/mL (≈ 26.5 µM); IC50 [39]: 0.02 nM; fraction unbound [40]: 0.23; microsomal CLint [13]: > 150 µL/min/mg; Activity (Rattus norvegicus [41]): 2 nM
